Measured values reported in ChEMBL document CHEMBL4371016, “Proline- and Arginine-Rich Peptides as Flexible Allosteric Modulators of Human Proteasome Activity” (J Med Chem, 2019).
Calls of active or inactive are those of the source. No cut-off for these calls is given here. Residues, ends and D or L forms follow the SMILES beside them.

Legend:
[1] = target: T1, Proteasome Macropain subunit MB1 (Homo sapiens) (UniProt P28074); assay: Stimulation of 20S proteasome chymotrypsin like activity in human primary fibroblasts preincubated for 24 hrs followed by Suc-LLVY-AMC substrate addition and measured at 2 mins interval up to 60 mins by fluorescence assay
T1 sequence (whole entry): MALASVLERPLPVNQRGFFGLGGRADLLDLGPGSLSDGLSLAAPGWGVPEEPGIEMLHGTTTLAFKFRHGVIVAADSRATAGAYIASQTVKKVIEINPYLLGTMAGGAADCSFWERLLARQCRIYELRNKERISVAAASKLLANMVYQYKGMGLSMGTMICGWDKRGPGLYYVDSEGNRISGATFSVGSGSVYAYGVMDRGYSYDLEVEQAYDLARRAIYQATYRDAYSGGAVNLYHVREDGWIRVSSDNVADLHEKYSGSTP
Method in brief: (§1)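 Fibroblasts (GM04390, 3% O2, 37 °C) exposed to 0.1–20 μM peptide or DMSO for 24 h after Optimem switch. Cells scraped, lysed in 50 mM Tris/HCl pH 7.4, 5 mM MgCl2, 1 mM DTT by mechanical lysis and freeze fractionation. Bradford-normalised lysate (1 μg in 100 μL) incubated with 50 μM Suc-LLVY-AMC; fluorescence ex 370/em 460 nm.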

[2] = target: T2, 20S proteasome (Homo sapiens) (UniProt P49721+P20618+P28074+P28062+P28065+P28072+P25786+P25787+P25788+P25789+P28066+P60900+O14818+Q8TAA3+P40306+A5LHX3+P49720+P28070+Q99436); assay: Negative allosteric modulation of SDS-activated human erythrocytes 20S proteasome assessed as reduction in human alpha-synuclein degradation at 1 uM after 1 hr by SDS-PAGE analysis
Method in brief: (§2)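 Human α-synuclein or yeast enolase digested by human 20S activated with 0.01% SDS (20S:substrate 1:100 pmol α-syn, 1:10 pmol enolase) in 20 mM HEPES pH 7.4 at 37 °C for 1 h (α-syn) or 4 h (enolase). DMSO at or below 0.05%. SDS–PAGE (12% or 10%) with Coomassie staining; remaining substrate densitometry as percent of control; at least three experiments, mean ± SEM.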

[3] = target: T1, Proteasome Macropain subunit MB1 (Homo sapiens); assay: Negative allosteric modulation of SDS-activated human erythrocytes 20S proteasome chymotrypsin like activity up to 10 uM using LFP as substrate measured every 2 mins up to 60 mins by fluorescence assay
[4] = target: T2, 20S proteasome (Homo sapiens); assay: Effect on alpha-face conformations of latent human erythrocytes 20S proteasome assessed as open state conformation at 1 uM by atomic force microscopic method (reference value: 7%)
[5] = target: T2, 20S proteasome (Homo sapiens); assay: Effect on alpha-face conformations of latent human erythrocytes 20S proteasome assessed as intermediate state conformation at 1 uM by atomic force microscopic method (reference value: 22%)
[6] = target: T2, 20S proteasome (Homo sapiens); assay: Positive allosteric modulation of SDS-activated human erythrocytes 20S proteasome assessed as increase in yeast enolase degradation at 1 uM after 4 hr by SDS-PAGE analysis relative to control
[7] = target: T1, Proteasome Macropain subunit MB1 (Homo sapiens); assay: Positive allosteric modulation of 1 uM Rpt5-activated human erythrocytes 20S proteasome chymotrypsin like activity up to 10 uM using Suc-LLVY-AMC as substrate measured every 1 min up to 60 mins by fluorescence assay
[8] = target: T1, Proteasome Macropain subunit MB1 (Homo sapiens); assay: Stimulation of 20S proteasome chymotrypsin like activity in human primary fibroblasts at 10 uM preincubated for 24 hrs followed by Suc-LLVY-AMC substrate addition and measured at 2 mins interval up to 60 mins by fluorescence assay relative to control; method in brief: as §1
[9] = target: T1, Proteasome Macropain subunit MB1 (Homo sapiens); assay: Negative allosteric modulation of 10 uM Rpt5-activated human erythrocytes 20S proteasome chymotrypsin like activity up to 10 uM using Suc-LLVY-AMC as substrate measured every 1 min up to 60 mins by fluorescence assay
[10] = target: Proteasome subunit beta type-6 (Homo sapiens) (UniProt P28072); assay: Positive allosteric modulation of latent human erythrocytes 20S proteasome caspase like activity at 10 uM using Z-LLE-AMC as substrate measured every 1 min up to 60 mins by fluorescence assay relative to control
Proteasome subunit beta type-6 (Homo sapiens), sequence (P28072 whole entry, looked up): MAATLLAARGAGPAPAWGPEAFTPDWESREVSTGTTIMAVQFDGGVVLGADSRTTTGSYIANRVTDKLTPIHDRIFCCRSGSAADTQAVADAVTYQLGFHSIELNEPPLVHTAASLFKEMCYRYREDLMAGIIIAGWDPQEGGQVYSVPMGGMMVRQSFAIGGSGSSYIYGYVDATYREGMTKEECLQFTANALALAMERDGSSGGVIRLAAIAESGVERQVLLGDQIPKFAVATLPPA

[11] = target: T1, Proteasome Macropain subunit MB1 (Homo sapiens); assay: Positive allosteric modulation of latent human erythrocytes 20S proteasome chymotrypsin like activity at 25 uM using LFP as substrate measured every 2 mins up to 60 mins by fluorescence assay relative to control
[12] = target: T2, 20S proteasome (Homo sapiens); assay: Positive allosteric modulation of SDS-activated human erythrocytes 20S proteasome assessed as increase in human alpha-synuclein degradation at 10 uM after 1 hr by SDS-PAGE analysis
[13] = target: T3, Proteasome component C5 (Homo sapiens) (UniProt P20618); assay: Positive allosteric modulation of latent human erythrocytes 20S proteasome caspase like activity at 10 uM measured every 1 min up to 60 mins by fluorescence assay relative to control
T3 sequence (whole entry): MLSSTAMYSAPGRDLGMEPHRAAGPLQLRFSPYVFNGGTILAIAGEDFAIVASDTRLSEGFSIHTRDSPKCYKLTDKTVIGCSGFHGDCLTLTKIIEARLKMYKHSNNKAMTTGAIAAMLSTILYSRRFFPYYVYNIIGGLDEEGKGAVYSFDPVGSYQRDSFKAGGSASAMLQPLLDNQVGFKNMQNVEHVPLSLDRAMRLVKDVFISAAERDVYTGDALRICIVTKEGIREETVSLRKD

[14] = target: T1, Proteasome Macropain subunit MB1 (Homo sapiens); assay: Positive allosteric modulation of latent human erythrocytes 20S proteasome chymotrypsin like activity at 25 uM using Suc-LLVY-AMC as substrate measured every 2 mins up to 60 mins by fluorescence assay relative to control
[15] = target: T1, Proteasome Macropain subunit MB1 (Homo sapiens); assay: Positive allosteric modulation of latent human erythrocytes 20S proteasome chymotrypsin like activity using LFP as substrate measured every 2 mins up to 60 mins by fluorescence assay
[16] = target: T2, 20S proteasome (Homo sapiens); assay: Positive allosteric modulation of SDS-activated human erythrocytes 20S proteasome assessed as increase in yeast enolase degradation at 10 uM after 4 hr by SDS-PAGE analysis
[17] = target: T2, 20S proteasome (Homo sapiens); assay: Negative allosteric modulation of SDS-activated human erythrocytes 20S proteasome assessed as reduction in yeast enolase degradation at 10 uM after 4 hr by SDS-PAGE analysis
[18] = target: T1, Proteasome Macropain subunit MB1 (Homo sapiens); assay: Negative allosteric modulation of SDS-activated human erythrocytes 20S proteasome chymotrypsin like activity using Suc-LLVY-AMC as substrate measured every 2 mins up to 60 mins by fluorescence assay
Method in brief: (§3)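 1.4 nM CP (0.001 mg/mL) in 50 mM Tris-HCl pH 8.0, activated with 0.005% SDS where stated, otherwise latent. Suc-LLVY-AMC at 100 μM final. AMC fluorescence read every 2 min up to 60 min at 37 °C. Activity relative to DMSO-treated enzyme, from at least three independent replicates. Peptide stocks 10 mM in DMSO.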

[19] = target: T1, Proteasome Macropain subunit MB1 (Homo sapiens); assay: Positive allosteric modulation of latent human erythrocytes 20S proteasome chymotrypsin like activity up to 10 uM using LFP as substrate measured every 2 mins up to 60 mins by fluorescence assay
[20] = target: T2, 20S proteasome (Homo sapiens); assay: Effect on alpha-face conformations of latent human erythrocytes 20S proteasome assessed as closed state conformation at 1 uM by atomic force microscopic method (reference value: 70%)
[21] = target: T2, 20S proteasome (Homo sapiens); assay: Effect on alpha-face conformations of latent human erythrocytes 20S proteasome assessed as closed state conformation at 10 uM by atomic force microscopic method (reference value: 70%)
[22] = target: T2, 20S proteasome (Homo sapiens); assay: Negative allosteric modulation of SDS-activated human erythrocytes 20S proteasome assessed as reduction in human alpha-synuclein degradation at 10 uM after 1 hr by SDS-PAGE analysis; method in brief: as §2
[23] = target: T2, 20S proteasome (Homo sapiens); assay: Effect on alpha-face conformations of latent human erythrocytes 20S proteasome assessed as open state conformation at 10 uM by atomic force microscopic method (reference value: 7%)
[24] = target: T1, Proteasome Macropain subunit MB1 (Homo sapiens); assay: Positive allosteric modulation of latent human erythrocytes 20S proteasome chymotrypsin like activity up to 10 uM using Suc-LLVY-AMC as substrate measured every 2 mins up to 60 mins by fluorescence assay; method in brief: as §3
[25] = target: T3, Proteasome component C5 (Homo sapiens); assay: Negative allosteric modulation of SDS-activated human erythrocytes 20S proteasome caspase like activity at lower concentration using Z-LLE-AMC as substrate measured every 2 mins up to 60 mins by fluorescence assay
[26] = target: T2, 20S proteasome (Homo sapiens); assay: Negative allosteric modulation of SDS-activated human erythrocytes 20S proteasome assessed as reduction in yeast enolase degradation at 1 uM after 4 hr by SDS-PAGE analysis
[27] = target: T1, Proteasome Macropain subunit MB1 (Homo sapiens); assay: Positive allosteric modulation of latent human erythrocytes 20S proteasome chymotrypsin like activity up to 10 uM using LFP as substrate measured every 2 mins up to 60 mins by fluorescence assay
[28] = target: Proteasome Macropain subunit (Homo sapiens) (UniProt P49721); assay: Negative allosteric modulation of SDS-activated human erythrocytes 20S proteasome trypsin like activity at 10 uM using Boc-LRR-AMC as substrate measured every 2 mins up to 60 mins by fluorescence assay
Proteasome Macropain subunit (Homo sapiens), sequence (P49721 whole entry): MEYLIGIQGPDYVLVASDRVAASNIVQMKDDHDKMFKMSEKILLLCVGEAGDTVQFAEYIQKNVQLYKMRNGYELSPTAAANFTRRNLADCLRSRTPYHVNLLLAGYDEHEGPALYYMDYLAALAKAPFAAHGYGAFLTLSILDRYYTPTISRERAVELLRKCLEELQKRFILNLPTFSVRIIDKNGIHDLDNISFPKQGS

[29] = target: T2, 20S proteasome (Homo sapiens); assay: Effect on alpha-face conformations of latent human erythrocytes 20S proteasome assessed as intermediate state conformation at 10 uM by atomic force microscopic method (reference value: 22%)
[30] = target: T1, Proteasome Macropain subunit MB1 (Homo sapiens); assay: Positive allosteric modulation of latent human erythrocytes 20S proteasome chymotrypsin like activity at 5 uM using Suc-LLVY-AMC as substrate measured every 2 mins up to 60 mins by fluorescence assay relative to control

SMILES | Activity [2] | Activity [3] | Activity [4] [%] | Activity [17] | Activity [19] | Activity [22] | Activity [25] | Activity [26] | Activity [27] | Activity [28] | other results
C[C@H](NC(=O)[C@H](Cc1ccc(O)cc1)NC(=O)[C@H](Cc1ccc(O)cc1)NC(=O)[C@@H]1CCCN1C(=O)[C@@H]1CCCN1C(=O)[C@@H]1CCCN1C(=O)[C@@H]1CCCN1C(=O)[C@H](CCCNC(=N)N)NC(=O)[C@H](CCCNC(=N)N)NC(=O)[C@@H](N)CCCNC(=N)N)C(=O)O (H-RRRPPPPYYA-OH) | inactive | inactive | 18 |  |  |  |  |  |  |  | Activity [1]: Dose-dependent effect; Activity [5]: 36%; fold change (FC) [6]: > 2; fold change (FC) [7]: 2; fold change (FC) [8]: 3; Activity [9]: inactive; fold change (FC) [10]: 5 to 7; fold change (FC) [11]: 14; Activity [12]: Active; fold change (FC) [13]: 5 to 7; fold change (FC) [14]: < 7; Activity [15]: Dose-dependent effect; Activity [16]: Active
CC(C)C[C@H](NC(=O)[C@H](Cc1ccc(O)cc1)NC(=O)[C@@H]1CCCN1C(=O)[C@@H]1CCCN1C(=O)[C@H](CCCNC(=N)N)NC(=O)[C@@H]1CCCN1C(=O)[C@H](CCCNC(=N)N)NC(=O)[C@H](CCCNC(=N)N)NC(=O)[C@@H](N)CCCNC(=N)N)C(=O)N1CCC[C@H]1C(=O)N[C@@H](CCCNC(=N)N)C(=O)N[C@@H](Cc1c[nH]c2ccccc12)C(=O)NCC(=O)O (H-RRRPRPPYLPRWG-OH) | Active | Active | < 3 | Active | inactive | Active | Active | Active | inactive | Active | Activity [18]: Dose-dependent effect; Activity [20]: 73%; Activity [21]: 57%; Activity [23]: 18%; Activity [24]: inactive; Activity [29]: 25%
CC(C)C[C@H](NC(=O)[C@H](Cc1ccc(O)cc1)NC(=O)[C@H](CCCNC(=N)N)NC(=O)[C@H](CCCNC(=N)N)NC(=O)[C@@H](N)CCCNC(=N)N)C(=O)N1CCC[C@H]1C(=O)N[C@@H](CCCNC(=N)N)C(=O)N[C@@H](Cc1c[nH]c2ccccc12)C(=O)NCC(N)=O (H-RRRYLPRWG-NH2) |  | Active |  | inactive | inactive | Active | Active | inactive | inactive | Active | fold change (FC) [30]: 2
